What was measured:
Vero [1] = assay: Relative antiplasmodial activity to cytotoxicity in Plasmodium falciparum V1/S infected Vero cells; format: functional
Vero [2] = assay: In vitro cytotoxicity against Plasmodium falciparum infected vero cell line.; format: functional, cell-based; conditions: Chlorocebus sabaeus
In short: (§1)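 Cytotoxicity (IC50, μM) run against three mammalian lines: Vero (African green monkey kidney fibroblasts), KB (human epidermoid carcinoma) and BC (human breast cancer). Testing followed the Skehan et al. protocol.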

[3] = molecular target: Bifunctional dihydrofolate reductase-thymidylate synthase (Plasmodium falciparum K1, UniProt P13922, C59R/I164L/N51I/S108N); assay: Binding affinity towards mutant dihydrofolate reductase (N51I+C59R+S108N+I164L DHFR) of Plasmodium falciparum
Bifunctional dihydrofolate reductase-thymidylate synthase (Plasmodium falciparum K1, UniProt P13922, C59R/I164L/N51I/S108N), sequence (P13922 whole entry, looked up, stated change not applied): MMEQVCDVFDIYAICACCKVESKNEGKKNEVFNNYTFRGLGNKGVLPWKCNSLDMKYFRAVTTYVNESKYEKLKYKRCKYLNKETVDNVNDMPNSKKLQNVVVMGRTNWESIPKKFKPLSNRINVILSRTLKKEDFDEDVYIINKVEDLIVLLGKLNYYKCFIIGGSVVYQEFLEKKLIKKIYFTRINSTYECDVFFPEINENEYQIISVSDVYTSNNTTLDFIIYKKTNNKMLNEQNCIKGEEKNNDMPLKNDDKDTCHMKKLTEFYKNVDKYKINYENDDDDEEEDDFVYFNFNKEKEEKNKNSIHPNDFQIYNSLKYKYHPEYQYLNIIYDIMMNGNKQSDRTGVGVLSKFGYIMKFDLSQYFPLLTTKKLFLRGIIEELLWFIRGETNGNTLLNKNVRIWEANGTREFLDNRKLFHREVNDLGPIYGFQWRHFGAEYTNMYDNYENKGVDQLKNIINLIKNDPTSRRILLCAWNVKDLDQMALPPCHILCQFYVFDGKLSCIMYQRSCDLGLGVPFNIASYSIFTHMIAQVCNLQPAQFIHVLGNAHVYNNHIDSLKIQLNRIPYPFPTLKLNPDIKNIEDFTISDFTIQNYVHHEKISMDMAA

Vero [4] = assay: Relative antiplasmodial activity to cytotoxicity in Plasmodium falciparum Csl-2 infected Vero cells; format: functional
Vero [5] = assay: Relative antiplasmodial activity to cytotoxicity in Plasmodium falciparum TM4/8.2 infected Vero cells; format: functional
[6] = tested on: Bifunctional dihydrofolate reductase-thymidylate synthase (Plasmodium falciparum K1), P13922 [UNDEFINED MUTATION]; assay: Ratio of binding affinity for mutant (N51I+C59R+S108N+I164L) to that of wild type dihydrofolate reductase
Bifunctional dihydrofolate reductase-thymidylate synthase (Plasmodium falciparum K1), P13922 [UNDEFINED MUTATION], sequence (P13922 whole entry, looked up, stated change not applied): as above
In short: (§2)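 Each ratio is Ki for the mutant PfDHFR divided by Ki for wild-type PfDHFR. The recombinant enzymes were expressed in E. coli BL21(DE3)pLysS and purified on methotrexate-Sepharose. Ki was derived assuming inhibitors compete with substrate binding.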

BC [7] = assay: In vitro cytotoxicity against BC cell line.; conditions: Homo sapiens
[8] = molecular target: Bifunctional dihydrofolate reductase-thymidylate synthase (Plasmodium falciparum K1, UniProt P13922, C59R/N51I/S108N); assay: Binding affinity towards mutant dihydrofolate reductase (N51I+C59R+S108N DHFR) of Plasmodium falciparum
Bifunctional dihydrofolate reductase-thymidylate synthase (Plasmodium falciparum K1, UniProt P13922, C59R/N51I/S108N), sequence (P13922 whole entry, looked up, stated change not applied): as above

KB [9] = assay: Relative antiplasmodial activity to cytotoxicity in Plasmodium falciparum TM4/8.2 infected KB cells; format: functional
BC [10] = assay: Relative antiplasmodial activity to cytotoxicity in Plasmodium falciparum TM4/8.2 infected BC cells; format: functional
[11] = molecular target: Bifunctional dihydrofolate reductase-thymidylate synthase (Plasmodium falciparum K1, UniProt P13922, A16V/S108T); assay: Binding affinity towards mutant dihydrofolate reductase (A16V+S108T DHFR) of Plasmodium falciparum.
Bifunctional dihydrofolate reductase-thymidylate synthase (Plasmodium falciparum K1, UniProt P13922, A16V/S108T), sequence (P13922 whole entry, looked up, stated change not applied): as above

KB [12] = assay: In vitro cytotoxicity against Plasmodium falciparum infected KB cell line; format: functional, cell-based; conditions: Homo sapiens; in short: as §1
[13] = molecular target: Bifunctional dihydrofolate reductase-thymidylate synthase (Plasmodium falciparum K1) (UniProt P13922); assay: Ratio of binding affinity for mutant (N51I+C59R+S108N) to that of wild type dihydrofolate reductase; in short: as §2
Bifunctional dihydrofolate reductase-thymidylate synthase (Plasmodium falciparum K1), sequence (P13922 whole entry, looked up): as the sequence (P13922 whole entry, looked up, stated change not applied) above

[14] = tested on: Bifunctional dihydrofolate reductase-thymidylate synthase (Plasmodium falciparum K1), P13922 [UNDEFINED MUTATION]; assay: Ratio of binding affinity for mutant (C59R+S108N+I164L) to that of wild type dihydrofolate reductase; in short: as §2
KB [15] = assay: Relative antiplasmodial activity to cytotoxicity in Plasmodium falciparum Csl-2 infected KB cells; format: functional
KB [16] = assay: Relative antiplasmodial activity to cytotoxicity in Plasmodium falciparum V1/S infected KB cells; format: functional
[17] = tested on: Bifunctional dihydrofolate reductase-thymidylate synthase (Plasmodium falciparum K1), P13922 [UNDEFINED MUTATION]; assay: Ratio of binding affinity for mutant (A16V+S108T) to that of wild type dihydrofolate reductase; in short: as §2
[18] = molecular target: Bifunctional dihydrofolate reductase-thymidylate synthase (Plasmodium falciparum K1, UniProt P13922, C59R/I164L/S108N); assay: Binding affinity towards mutant dihydrofolate reductase (C59R+S108N+I164L DHFR) of Plasmodium falciparum
Bifunctional dihydrofolate reductase-thymidylate synthase (Plasmodium falciparum K1, UniProt P13922, C59R/I164L/S108N), sequence (P13922 whole entry, looked up, stated change not applied): as above

BC [19] = assay: Relative antiplasmodial activity to cytotoxicity in Plasmodium falciparum Csl-2 infected BC cells; format: functional

NC1=NC(c2ccc(Oc3ccccc3)cc2)N(c2cccc(Cl)c2)C(N)=N1 (stereo unspecified)
Safety ratio (Vero [1]): >15.2 | IC50 (Vero [2]): > 50000 nM | Ki [3]: 1.3 nM | Safety ratio (Vero [4]): >15.2 | Safety ratio (Vero [5]): >76.9 | Ratio [6]: 1.9 | IC50 (BC [7]): 5300 nM | Ki [8]: 0.9 nM | Safety ratio (KB [9]): 6.2 | Safety ratio (BC [10]): 8.3 | Ki [11]: 2.7 nM | IC50 (KB [12]): 4000 nM | Ratio [13]: 1.2 | Ratio [14]: 0.5 | Safety ratio (KB [15]): 1.2 | Safety ratio (KB [16]): 1.2 | Ratio [17]: 3.9 | Ki [18]: 0.3 nM | Safety ratio (BC [19]): 1.6

NC1=NC(c2cccc(Oc3cc(Cl)cc(Cl)c3)c2)N(c2cccc(Cl)c2)C(N)=N1 (stereo unspecified)
Safety ratio (Vero [1]): 7.2 | IC50 (Vero [2]): 28000 nM | Ki [3]: 2.7 nM | Safety ratio (Vero [4]): 7.2 | Safety ratio (Vero [5]): 5.1 | Ratio [6]: 1.5 | IC50 (BC [7]): 10000 nM | Ki [8]: 1 nM | Safety ratio (KB [9]): 1.1 | Safety ratio (BC [10]): 1.8 | Ki [11]: 4.7 nM | IC50 (KB [12]): 6000 nM | Ratio [13]: 0.6 | Ratio [14]: 0.3 | Safety ratio (KB [15]): 1.5 | Safety ratio (KB [16]): 1.5 | Ratio [17]: 2.6 | Ki [18]: 0.6 nM | Safety ratio (BC [19]): 2.6

CCCCCCCC1N=C(N)N=C(N)N1c1cccc(Cl)c1 (stereo unspecified)
Safety ratio (Vero [1]): >20 | IC50 (Vero [2]): > 50000 nM | Ki [3]: 0.8 nM | Safety ratio (Vero [4]): >357 | Safety ratio (Vero [5]): >1250 | Ratio [6]: 0.3 | IC50 (BC [7]): 1800 nM | Ki [8]: 1 nM | Safety ratio (KB [9]): 25 | Safety ratio (BC [10]): 45 | Ki [11]: 3.8 nM | IC50 (KB [12]): 1000 nM | Ratio [13]: 0.4 | Ratio [14]: 0.1 | Safety ratio (KB [15]): 7.1 | Safety ratio (KB [16]): 0.4 | Ratio [17]: 1.4 | Ki [18]: 0.3 nM | Safety ratio (BC [19]): 12.9

CCCOc1ccc(C2N=C(N)N=C(N)N2c2cccc(Cl)c2)cc1 (stereo unspecified)
Safety ratio (Vero [1]): >17.2 | IC50 (Vero [2]): > 50000 nM | Ki [3]: 2.7 nM | Safety ratio (Vero [4]): >17.2 | Safety ratio (Vero [5]): >200 | IC50 (BC [7]): 30000 nM | Ki [8]: 2.1 nM | Safety ratio (KB [9]): 24 | Safety ratio (BC [10]): 120 | Ki [11]: 9.3 nM | IC50 (KB [12]): 6000 nM | Safety ratio (KB [15]): 2.1 | Safety ratio (KB [16]): 2.1 | Ki [18]: 0.5 nM | Safety ratio (BC [19]): 10.3

NC1=NC(c2cccc(Oc3cccc(C(F)(F)F)c3)c2)N(c2cccc(Cl)c2)C(N)=N1 (stereo unspecified)
Safety ratio (Vero [1]): 9.4 | IC50 (Vero [2]): 30000 nM | Ki [3]: 4.8 nM | Safety ratio (Vero [4]): 8.8 | Safety ratio (Vero [5]): 9.4 | Ratio [6]: 1.8 | IC50 (BC [7]): 6400 nM | Ki [8]: 2 nM | Safety ratio (KB [9]): 1.9 | Safety ratio (BC [10]): 2 | Ki [11]: 6.5 nM | IC50 (KB [12]): 6000 nM | Ratio [13]: 0.7 | Ratio [14]: 0.2 | Safety ratio (KB [15]): 1.8 | Safety ratio (KB [16]): 1.9 | Ratio [17]: 2.4 | Ki [18]: 0.6 nM | Safety ratio (BC [19]): 1.9

NC1=NC(c2cccc(OCc3ccccc3)c2)N(c2cccc(Cl)c2)C(N)=N1 (stereo unspecified)
Safety ratio (Vero [1]): >6.1 | IC50 (Vero [2]): > 50000 nM | Ki [3]: 7.7 nM | Safety ratio (Vero [4]): >6.7 | Safety ratio (Vero [5]): >12.5 | Ratio [6]: 3.3 | IC50 (BC [7]): 22000 nM | Ki [8]: 3.2 nM | Safety ratio (KB [9]): 2 | Safety ratio (BC [10]): 5.5 | Ki [11]: 3.2 nM | IC50 (KB [12]): 8000 nM | Ratio [13]: 1.4 | Ratio [14]: 1.6 | Safety ratio (KB [15]): 1.1 | Safety ratio (KB [16]): 1 | Ratio [17]: 1.4 | Ki [18]: 3.6 nM | Safety ratio (BC [19]): 2.9

Nc1nc(N)c(-c2ccccc2)c(CCCOC(=O)c2ccccc2)n1
Ki [3]: 14 nM | Ratio [6]: 4.1 | Ki [8]: 0.7 nM | Ratio [13]: 0.2 | Ratio [14]: 0.8 | Ki [18]: 2.7 nM

CC(C)C1(C)N=C(N)N=C(N)N1c1cccc(Cl)c1 (stereo unspecified)
Ki [3]: 472 nM | Ratio [6]: 18.1 | Ki [8]: 196 nM | Ki [11]: 2180 nM | Ratio [13]: 7.7 | Ratio [14]: 8.4 | Ratio [17]: 85 | Ki [18]: 213 nM

CC(=O)OCCCc1nc(N)nc(N)c1-c1ccccc1
Ki [3]: 237 nM | Ratio [6]: 22.3 | Ki [8]: 5 nM | Ratio [13]: 0.5 | Ratio [14]: 1.7 | Ki [18]: 18 nM

NC1=NC(c2cccc(OCc3ccccc3)c2)N(c2ccc(Cl)cc2)C(N)=N1 (stereo unspecified)
Ki [3]: 638 nM | Ratio [6]: 911 | Ki [8]: 220 nM | Ki [11]: 6.2 nM | Ratio [13]: 315 | Ratio [14]: 1100 | Ratio [17]: 8.9 | Ki [18]: 771 nM

CC1(C)N=C(N)N=C(N)N1c1cccc(Cl)c1
IC50 (Vero [2]): 49000 nM | IC50 (BC [7]): 8900 nM | IC50 (KB [12]): 4000 nM

Source: ChEMBL document CHEMBL1138835, “Inhibitors of multiple mutants of Plasmodium falciparum dihydrofolate reductase and their antimalarial activities” (J Med Chem, 2004)
